Results pooled from the literature.
Compare with care: the assays were run in different laboratories. ≈ marks a conversion by molar mass, not a printed value.
Organism: Streptococcus pneumoniae

CN(C)[C@@H]1C(O)=C(C(N)=O)C(=O)[C@@]2(O)C(O)=C3C(=O)c4c(cc5ccc(-c6cccnc6)cc5c4O)C[C@H]3C[C@@H]12  MIC (microbial growth; broth dilution; ATCC49619): 32 µg/mL (≈ 59.1 µM)
CN(C)c1cc(CNCC(C)(C)C)c(O)c2c1C[C@H]1C[C@H]3[C@H](N(C)C)C(O)=C(C(N)=O)C(=O)[C@@]3(O)C(O)=C1C2=O  MIC (microbial growth; 157E): < 0.06 µg/mL
O=C(O)CN1C(=O)/C(=C/c2c3ccccc3c(-c3ccc(N(c4ccccc4)c4ccccc4)cc3)c3ccccc23)NC1=S  MBC (microbial killing; broth dilution; ATCC49619): > 1000 µg/mL
CN(C)c1ccc(-c2ccc3cc4c(c(O)c3c2)C(=O)C2=C(O)[C@]3(O)C(=O)C(C(N)=O)=C(O)[C@@H](N(C)C)[C@@H]3C[C@@H]2C4)cc1  MIC (microbial growth; broth dilution; ATCC49619): 32 µg/mL (≈ 54.8 µM)
COc1cc(Cc2cnc(N)nc2N)cc(OC)c1OC  MBC (microbial killing; broth dilution; 48 h): 0.25 µg/mL (≈ 0.861 µM)
O=C(O)CN1C(=O)/C(=C/c2ccc(-c3ccc(N(c4ccccc4)c4ccccc4)cc3)cc2)SC1=S  MBC (microbial killing; broth dilution; ATCC49619): 500 µg/mL (≈ 957 µM)
O=c1[nH]cc(F)c(=O)[nH]1  MBC (microbial killing; broth dilution; 48 h): 0.25 µg/mL (≈ 1.92 µM)
CC[C@H]1OC(=O)[C@H](C)[C@@H](O[C@H]2C[C@@](C)(OC)[C@@H](O)[C@H](C)O2)[C@H](C)[C@@H](O[C@@H]2O[C@H](C)C[C@H](N(C)C)[C@H]2O)[C@](C)(OC)C[C@@H](C)C(=O)[C@H](C)[C@@H](O)[C@]1(C)O  MIC90 (microbial growth): 256 µg/mL (≈ 342 µM)
